# Experimental data from ChEMBL document CHEMBL3352168, “Potent, orally available, selective COX-2 inhibitors based on 2-imidazoline core” (Eur J Med Chem, 2014).
# Columns and labels:
# [1] = target: T1, Prostaglandin G/H synthase 1 (Ovis aries) (UniProt P05979); assay: Inhibition of ovine COX1 using fluorometric substrate at 100 uM by fluorescent inhibitor screening assay
# T1 sequence (whole entry): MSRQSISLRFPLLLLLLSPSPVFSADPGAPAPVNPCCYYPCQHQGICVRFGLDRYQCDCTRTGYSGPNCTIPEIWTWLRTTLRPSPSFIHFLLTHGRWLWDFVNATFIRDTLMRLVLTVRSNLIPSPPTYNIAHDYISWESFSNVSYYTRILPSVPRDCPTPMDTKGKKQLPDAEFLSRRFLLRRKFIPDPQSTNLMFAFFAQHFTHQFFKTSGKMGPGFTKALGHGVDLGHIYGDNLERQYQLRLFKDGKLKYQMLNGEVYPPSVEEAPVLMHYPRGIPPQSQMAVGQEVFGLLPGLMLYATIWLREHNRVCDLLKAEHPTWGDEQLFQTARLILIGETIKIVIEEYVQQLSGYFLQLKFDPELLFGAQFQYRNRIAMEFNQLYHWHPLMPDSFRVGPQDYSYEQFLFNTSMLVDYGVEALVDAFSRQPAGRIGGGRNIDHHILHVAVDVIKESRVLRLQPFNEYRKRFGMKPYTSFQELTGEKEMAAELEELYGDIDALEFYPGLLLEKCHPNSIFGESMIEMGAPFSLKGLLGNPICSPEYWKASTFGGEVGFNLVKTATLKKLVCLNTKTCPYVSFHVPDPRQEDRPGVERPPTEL
# [2] = target: T2, Prostaglandin G/H synthase 2 (Homo sapiens, UniProt P35354); assay: Inhibition of human recombinant COX2 using fluorometric substrate by fluorescent inhibitor screening assay
# T2 sequence (P35354 whole entry): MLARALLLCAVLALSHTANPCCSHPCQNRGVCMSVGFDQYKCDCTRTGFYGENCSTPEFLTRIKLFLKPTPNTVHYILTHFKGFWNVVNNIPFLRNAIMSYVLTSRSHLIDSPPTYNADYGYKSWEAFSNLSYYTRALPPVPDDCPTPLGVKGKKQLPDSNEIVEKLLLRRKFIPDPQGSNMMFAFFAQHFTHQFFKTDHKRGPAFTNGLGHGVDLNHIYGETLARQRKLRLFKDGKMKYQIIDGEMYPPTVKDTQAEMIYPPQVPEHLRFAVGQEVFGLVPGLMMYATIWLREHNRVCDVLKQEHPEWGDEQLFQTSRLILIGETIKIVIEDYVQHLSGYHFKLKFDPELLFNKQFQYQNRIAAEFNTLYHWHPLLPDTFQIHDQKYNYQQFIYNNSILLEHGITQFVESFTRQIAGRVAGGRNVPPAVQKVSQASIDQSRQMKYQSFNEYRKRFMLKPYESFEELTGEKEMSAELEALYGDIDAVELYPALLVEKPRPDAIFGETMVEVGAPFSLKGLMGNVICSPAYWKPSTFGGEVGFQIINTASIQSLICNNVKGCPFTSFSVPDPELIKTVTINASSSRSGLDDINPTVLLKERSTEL
# Procedure, shortened: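 Human recombinant COX-2 in 100 mM Tris-HCl pH 8.0 with heme and ADHP fluorometric substrate; inhibitor added at final […] (units as printed) from DMSO stocks; reaction started with arachidonic acid, 2 min at room temperature. Resorufin fluorescence read at ex 535/em 590 nm; % inhibition vs no-inhibitor activity; IC50 from concentration–inhibition curve, triplicate determinations.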
# [3] = Tmax in C57Bl mouse plasma at 10 mg/kg, po; format: ADME, organism-based; set-up: dose 10 mg/kg, route oral
# Procedure, shortened: (§1)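 Male C57Bl mice, about 2 months old, 18.1–23.6 g, fasted overnight, dosed by oral gavage; 4 animals per group plus non-dosed control group; killed by cervical dislocation for blood and whole brain. Plasma precipitated with internal standard; brain homogenized in 67% methanol, centrifuged, spiked with internal standard; quantified by HPLC-MS against blank-brain calibration.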
# [4] = Tmax in C57Bl mouse brain at 10 mg/kg, po; format: ADME, organism-based; set-up: dose 10 mg/kg, route oral; procedure, shortened: as §1
# [5] = Cmax in C57Bl mouse plasma at 10 mg/kg, po; format: ADME, organism-based; set-up: dose 10 mg/kg, route oral; procedure, shortened: as §1
# [6] = Cmax in C57Bl mouse brain at 10 mg/kg, po; format: ADME, organism-based; set-up: dose 10 mg/kg, route oral; procedure, shortened: as §1
# [7] = AUC (0 to 240 mins) in C57Bl mouse plasma at 10 mg/kg, po; format: ADME, organism-based; set-up: time < 4 hr, dose 10 mg/kg, route oral; procedure, shortened: as §1
# [8] = AUC (0 to 240 mins) in C57Bl mouse brain at 10 mg/kg, po; format: ADME, organism-based; set-up: time < 4 hr, dose 10 mg/kg, route oral; procedure, shortened: as §1
# [9] = AUC (0 to infinity) in C57Bl mouse plasma at 10 mg/kg, po; format: ADME, organism-based; set-up: time infinity, dose 10 mg/kg, route oral; procedure, shortened: as §1
# [10] = AUC (0 to infinity) in C57Bl mouse brain at 10 mg/kg, po; format: ADME, organism-based; set-up: time infinity, dose 10 mg/kg, route oral; procedure, shortened: as §1
# [11] = Half life in C57Bl mouse plasma at 10 mg/kg, po; format: ADME, organism-based; set-up: dose 10 mg/kg, route oral; procedure, shortened: as §1
# [12] = Half life in C57Bl mouse brain at 10 mg/kg, po; format: ADME, organism-based; set-up: dose 10 mg/kg, route oral; procedure, shortened: as §1
# Plasma [13] = assay: Volume of distribution at steady state in C57Bl mouse plasma at 10 mg/kg, po; format: ADME, organism-based; set-up: dose 10 mg/kg, route oral; details: in vivo; procedure, shortened: as §1
# [14] = Clearance in C57Bl mouse plasma at 10 mg/kg, po; format: ADME, organism-based; set-up: dose 10 mg/kg, route oral; procedure, shortened: as §1
# Plasma [15] = assay: Tmax in C57Bl mouse plasma assessed as aromatization metabolite at 10 mg/kg, po; format: ADME, organism-based; set-up: dose 10 mg/kg, route oral; details: in vivo
# Brain [16] = assay: Tmax in C57Bl mouse brain assessed as aromatization metabolite at 10 mg/kg, po; format: ADME, organism-based; set-up: dose 10 mg/kg, route oral; details: in vivo
# Plasma [17] = assay: Cmax in C57Bl mouse plasma assessed as aromatization metabolite at 10 mg/kg, po; format: ADME, organism-based; set-up: dose 10 mg/kg, route oral; details: in vivo
# Brain [18] = assay: Cmax in C57Bl mouse brain assessed as aromatization metabolite at 10 mg/kg, po; format: ADME, organism-based; set-up: dose 10 mg/kg, route oral; details: in vivo
# Plasma [19] = assay: AUC (0 to 240 mins) in C57Bl mouse plasma assessed as aromatization metabolite at 10 mg/kg, po; format: ADME, organism-based; set-up: time < 4 hr, dose 10 mg/kg, route oral; details: in vivo, 4 h
# Brain [20] = assay: AUC (0 to 240 mins) in C57Bl mouse brain assessed as aromatization metabolite at 10 mg/kg, po; format: ADME, organism-based; set-up: time < 4 hr, dose 10 mg/kg, route oral; details: in vivo, 4 h
# Plasma [21] = assay: AUC (0 to infinity) in C57Bl mouse plasma assessed as aromatization metabolite at 10 mg/kg, po; format: ADME, organism-based; set-up: dose 10 mg/kg, route oral, time infinity; details: in vivo
# Brain [22] = assay: AUC (0 to infinity) in C57Bl mouse brain assessed as aromatization metabolite at 10 mg/kg, po; format: ADME, organism-based; set-up: time infinity, dose 10 mg/kg, route oral; details: in vivo
# Plasma [23] = assay: Half life in C57Bl mouse plasma assessed as aromatization metabolite at 10 mg/kg, po; format: ADME, organism-based; set-up: dose 10 mg/kg, route oral; details: in vivo
# Brain [24] = assay: Half life in C57Bl mouse brain assessed as aromatization metabolite at 10 mg/kg, po; format: ADME, organism-based; set-up: dose 10 mg/kg, route oral; details: in vivo
# Brain [25] = assay: Drug metabolism in C57Bl mouse brain at 10 mg/kg, po; format: ADME, organism-based; set-up: dose 10 mg/kg, route oral; details: in vivo
# Plasma [26] = assay: Drug metabolism in C57Bl mouse plasma at 10 mg/kg, po; format: ADME, organism-based; set-up: dose 10 mg/kg, route oral; details: in vivo
# Mus musculus = assay: Antiinflammatory activity in mouse assessed as reduction in carrageenan-induced inflamed paw volume at 3.7 mg/kg, ip relative to untreated control; format: functional; details: route intraperitoneal
structure (smiles),measurement,setting,value
NS(=O)(=O)c1ccc(N2CCN=C2c2ccc(F)cc2)cc1,inhibition,[1],11.4%
same,IC50,[2],6.9 µM
COc1ccc(C2=NCCN2c2ccc(S(C)(=O)=O)cc2)cc1F,inhibition,[1],-1.6%
same,IC50,[2],> 10 µM
NS(=O)(=O)c1ccc(N2CCN=C2c2cccc(F)c2)cc1,inhibition,[1],-1.4%
same,IC50,[2],7.2 µM
CS(=O)(=O)c1ccc(N2CCN=C2c2ccc(Cl)c(C(F)(F)F)c2)cc1,inhibition,[1],4.7%
same,IC50,[2],3.6 µM
CC1CN(c2ccc(S(C)(=O)=O)cc2)C(c2ccc(Cl)cc2)=N1 (racemic),inhibition,[1],-5.2%
same,IC50,[2],> 10 µM
CS(=O)(=O)c1ccc(N2CCN=C2c2cccc(Cl)c2)cc1,inhibition,[1],1.4%
same,IC50,[2],8.1 µM
COc1cc(C2=NCCN2c2ccc(S(C)(=O)=O)cc2)ccc1F,inhibition,[1],-4.3%
same,IC50,[2],> 10 µM
COc1ccc(C2=NCCN2c2ccc(S(C)(=O)=O)cc2)cc1Cl,inhibition,[1],1.2%
same,IC50,[2],> 10 µM
NS(=O)(=O)c1ccc(N2CCN=C2c2ccc(F)c(F)c2)cc1,inhibition,[1],6.6%
same,IC50,[2],6.7 µM
CC1CN(c2ccc(S(C)(=O)=O)cc2)C(c2ccc(F)cc2)=N1 (racemic),inhibition,[1],6.3%
same,IC50,[2],> 10 µM
COc1ccc(C2=NCCN2c2ccc(S(N)(=O)=O)cc2)cc1Cl,inhibition,[1],3%
same,IC50,[2],6.2 µM
CC1CN(c2ccc(S(N)(=O)=O)cc2)C(c2ccc(F)cc2)=N1 (racemic),inhibition,[1],5.5%
same,IC50,[2],> 10 µM
CS(=O)(=O)c1ccc(N2CCN=C2c2ccc(F)c(F)c2)cc1,inhibition,[1],9.2%
same,IC50,[2],> 10 µM
NS(=O)(=O)c1ccc(N2CCN=C2c2ccc(Cl)c(C(F)(F)F)c2)cc1,inhibition,[1],2.7%
same,IC50,[2],1.8 µM
NS(=O)(=O)c1ccc(N2CCN=C2c2ccc(Cl)c(Cl)c2)cc1,inhibition,[1],8.7%
same,IC50,[2],0.3 µM
same,Tmax,[3],5 min
same,Tmax,[4],0.5 h
same,Cmax,[5],6140 ng/mL
same,Cmax,[6],267 ng/mL
same,AUC(0-t) at 4 h,[7],11700 ng·h/mL
same,AUC(0-t) at 4 h,[8],491 ng·h/mL
same,AUC(0-inf),[9],12700 ng·h/mL
same,AUC(0-inf),[10],525 ng·h/mL
same,half-life,[11],1.08 h
same,half-life,[12],0.967 h
same,Vdss,Plasma [13],1.22 L/kg
same,CL/F,[14],13 mL/min/kg
same,Tmax,Plasma [15],2 h
same,Tmax,Brain [16],2 h
same,Cmax,Plasma [17],735 ng/mL
same,Cmax,Brain [18],33 ng/mL
same,AUC,Plasma [19],145573 ng·min/mL
same,AUC,Brain [20],5969 ng·min/mL
same,AUC,Plasma [21],364739 ng·min/mL
same,AUC,Brain [22],8533 ng·min/mL
same,t1/2,Plasma [23],4.65 h
same,t1/2,Brain [24],1.87 h
same,Drug metabolism,Brain [25],metabolite_detected
same,Drug metabolism,Plasma [26],metabolite_detected
same,inhibition in vivo at 3.7 mg/kg,Mus musculus,56%
